The values below come from ChEMBL document CHEMBL1921750 (J Med Chem, 2011).

The target in data set [1] is T1, Cannabinoid receptor 1 (Homo sapiens, UniProt P21554). The data set is described as follows: Displacement of [3H]CP55940 from human CB1 receptor expressed in human HEK293 cells. In kind it is cell-based.
A further data set addresses Cannabinoid receptor 2 (Homo sapiens, UniProt P34972). The data set is described as follows: Displacement of [3H]CP55940 from human CB2 receptor expressed in human HEK293 cells. In kind it is cell-based. Summed up:
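Membranes from HEK-293 cells stably expressing human CB1 or CB2. Compounds displacing >50% at 10 μM got curves at 1–1000 nM. Ki from IC50 via Cheng–Prusoff. Three experiments in duplicate. SI = Ki CB2/Ki CB1.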

For the next data set, the species on record is Homo sapiens. Kind of data set: Selectivity index, ratio of Ki for human CB2 receptor to Ki for human CB1 receptor. Summed up:
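Membranes from HEK-293 cells stably expressing human CB1 or CB2. […] Preliminary screen at 5, 10, 25 μM. Compounds displacing >50% at 10 μM got curves at 1–1000 nM. Ki from IC50 via Cheng–Prusoff. Three experiments in duplicate. SI = Ki CB2/Ki CB1.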

Data set [2] addresses Cannabinoid receptor 1 (Mus musculus, UniProt P47746). Kind of data set: Agonist activity at MF1 mouse brain CB1 receptor assessed as induction of [35S]GTPgammaS binding after 60 mins by liquid scintillation counting. In kind it is functional, tissue-based. In a few lines:
(§1)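 [35S]GTPγS binding in buffer of 50 mM Tris-HCl, 50 mM Tris-base, 5 mM MgCl2, 1 mM EDTA, 100 mM NaCl, 1 mM DTT, 0.1% BSA with 0.1 nM [35S]GTPγS and 30 μM GDP. Mouse whole brain membranes (5 μg/well) were preincubated 30 min at 30 °C with adenosine deaminase. CHO-hCB1 membranes were used at 50 μg/well. Test range 1 nM–10 μM. Incubation 60 min at 30 °C, filtration, scintillation counting. Nonspecific binding taken with 30 μM GTPγS. Net stimulation = agonist minus basal. EC50/Emax by sigmoid nonlinear regression.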

The target of data set [3] is Cannabinoid receptor 1 (Mus musculus) (UniProt P47746). Kind of data set: Agonist activity at MF1 mouse brain CB1 receptor assessed as induction of [35S]GTPgammaS binding after 60 mins by liquid scintillation counting relative to cannabinoid receptor agonist CP55940. In kind it is functional, tissue-based. In a few lines:
as §1

The target is the same in data set [4]. Kind of data set: Antagonist activity at MF1 mouse brain CB1 receptor assessed as inhibition of CP55940-induced [35S]GTPgammaS binding at 100 nM after 60 mins by liquid scintillation counting. In kind it is functional. Summed up:
(§2)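 Same [35S]GTPγS assay on mouse whole brain membranes (5 μg/well, adenosine deaminase-preincubated). 0.1 nM [35S]GTPγS, 30 μM GDP. Single concentration of test compound, 1 μM or 100 nM, against a log concentration-response curve of CP-55940. Incubation 60 min at 30 °C. Read by filtration and liquid scintillation counting.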

Data set [5] addresses T1, Cannabinoid receptor 1. The data set is described as follows: Agonist activity at human CB1 receptor expressed in CHO cells assessed as induction of [35S]GTPgammaS binding after 60 mins by liquid scintillation counting. It counts as functional, cell-based. In a few lines: as §1
Data set [6] has as its target T1, Cannabinoid receptor 1. Kind of data set: Antagonist activity at human CB1 receptor expressed in CHO cells assessed as inhibition of CP55940-induced [35S]GTPgammaS binding after 60 mins by liquid scintillation counting. In kind it is functional, cell-based.
A short description of data set [7]: Chemical stability of the compound in biological buffer at 2.1 mM at 30 degC after 90 mins by LC-MS/MS analysis. It counts as physicochemical. Particulars: 1.5 h, 2100 µM. In a few lines: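 DMSO solution (2.1 mM stock) diluted in GTPγS binding buffer and incubated 90 min at 30 °C. Samples taken at 60 and 90 min and analysed by LC–ESI triple-quadrupole MS (positive mode, C18, acetonitrile/0.1% formic acid gradient) for hydrolysis products.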

Data set [8] deals with Plasma. The data set is described as follows: Metabolic stability of the compound in human plasma assessed as plasma esterase-mediated compound hydrolysis at 200 uM from 15 to 120 mins by reverse-phase LC-MS analysis. In kind it is ADME, cell-free. In a few lines: (§3)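 Citrated human plasma, or water as control, spiked to final 1 × 10⁻⁴ or 2 × 10⁻⁴ M. Incubated at 37 °C for 0, 15, 30, 60, 120 min, stopped with acetonitrile, centrifuged. Supernatant run by reverse-phase LC (C8, methanol/water 92/8) with UV 254 nm and positive-ion MS. Triplicates. AUC(0–120 min) compared by Student's t test.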

The subject of another data set is CYP3A4. Kind of data set: Metabolic stability assessed as compound remaining at 1 uM after 1 hr by LC-MS analysis in presence of human CYP3A4 and NADPH. In kind it is ADME. The note with it: human CYP3A4 enzyme, read-out: Stability. In a few lines:
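Recombinant human CYP3A4 at 20 pmol/mL (0.1–0.2 mg/mL protein). Substrate final 1 μM, 0.25% organic solvent. Run with NADPH regenerating system or phosphate buffer instead. Incubated 1 h at 37 °C, stopped with acetonitrile. Percent remaining by MS.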

Data set [9] relates to Plasma. Kind of data set: Metabolic stability of the compound in human plasma assessed as plasma esterase-mediated compound hydrolysis at 100 uM from 15 to 120 mins by reverse-phase LC-MS analysis. In kind it is ADME, cell-free. Summed up:
as §3

Data set [10] addresses Cannabinoid receptor 1 (Mus musculus) (UniProt P47746). The data set is described as follows: Antagonist activity at MF1 mouse brain CB1 receptor assessed as inhibition of CP55940-induced [35S]GTPgammaS binding at 1 uM after 60 mins by liquid scintillation counting. It counts as functional. In a few lines: as §2

Active and inactive are the calls of the source. The rule behind the calls is not given here.

T1 sequence (P21554 whole entry): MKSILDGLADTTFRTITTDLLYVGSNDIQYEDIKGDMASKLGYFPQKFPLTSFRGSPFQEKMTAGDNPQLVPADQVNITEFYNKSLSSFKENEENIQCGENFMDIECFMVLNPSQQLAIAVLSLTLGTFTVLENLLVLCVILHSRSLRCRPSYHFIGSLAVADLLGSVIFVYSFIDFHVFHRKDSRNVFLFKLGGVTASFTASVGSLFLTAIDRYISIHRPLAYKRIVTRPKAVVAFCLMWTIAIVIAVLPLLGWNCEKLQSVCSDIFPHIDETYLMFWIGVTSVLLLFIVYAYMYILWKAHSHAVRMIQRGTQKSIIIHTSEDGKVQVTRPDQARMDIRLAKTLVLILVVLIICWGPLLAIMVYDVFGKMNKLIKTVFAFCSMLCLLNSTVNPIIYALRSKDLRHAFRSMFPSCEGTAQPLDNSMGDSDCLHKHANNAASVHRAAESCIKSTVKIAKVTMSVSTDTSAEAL
Sequence of Cannabinoid receptor 1 (Mus musculus, UniProt P47746) (P47746 whole entry): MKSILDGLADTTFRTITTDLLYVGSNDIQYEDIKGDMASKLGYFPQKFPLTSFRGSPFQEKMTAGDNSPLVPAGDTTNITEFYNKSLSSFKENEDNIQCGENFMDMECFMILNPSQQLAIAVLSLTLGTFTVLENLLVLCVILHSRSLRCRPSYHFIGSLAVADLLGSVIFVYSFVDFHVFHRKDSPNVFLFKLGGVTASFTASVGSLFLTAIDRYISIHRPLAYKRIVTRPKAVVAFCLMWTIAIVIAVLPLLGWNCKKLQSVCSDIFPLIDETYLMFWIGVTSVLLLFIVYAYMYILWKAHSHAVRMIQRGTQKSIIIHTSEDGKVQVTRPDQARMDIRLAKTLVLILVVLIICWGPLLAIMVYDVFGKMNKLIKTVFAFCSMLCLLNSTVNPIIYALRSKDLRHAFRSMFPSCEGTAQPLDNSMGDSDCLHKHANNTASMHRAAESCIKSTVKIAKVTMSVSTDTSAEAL
Sequence of Cannabinoid receptor 1 (Mus musculus) (P47746 whole entry): as above
Sequence of Cannabinoid receptor 2 (P34972 whole entry): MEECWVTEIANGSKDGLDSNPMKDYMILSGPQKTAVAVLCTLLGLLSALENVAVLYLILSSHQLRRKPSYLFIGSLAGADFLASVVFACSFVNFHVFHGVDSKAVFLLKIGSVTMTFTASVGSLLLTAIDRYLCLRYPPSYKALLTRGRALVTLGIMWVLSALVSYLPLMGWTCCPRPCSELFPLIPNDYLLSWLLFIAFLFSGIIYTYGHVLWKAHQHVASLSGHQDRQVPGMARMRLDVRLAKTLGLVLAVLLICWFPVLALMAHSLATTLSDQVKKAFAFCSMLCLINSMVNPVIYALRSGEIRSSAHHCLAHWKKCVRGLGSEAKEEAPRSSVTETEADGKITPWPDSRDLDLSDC

On to `CCCCCCc1ccc(OCCCCCCCCCCOC(CO)CO)cc1O`, for which the inhibition constant Ki on Cannabinoid receptor 1 [1] was more than 10 µM; at Cannabinoid receptor 2 it was 2.39 µM.

For `CCCCCCC(C)(C)c1cc(O)cc(OCCCCCCCCCCC(=O)OC(CO)CO)c1`, the Ki on Cannabinoid receptor 1 [1] was found to be 0.01 µM; on Cannabinoid receptor 2 it was 0.79 µM. Besides, the Ratio Ki in the data set filed under Homo sapiens turned out to be 88. For the same molecule, the concentration for a half-maximal effect (EC50) on Cannabinoid receptor 1 [2] amounted to 0.0063 µM. Besides, the maximum response (Emax) in [3] was found to be 14.7%. For the same molecule, the outcome (in [4]; at Cannabinoid receptor 1 [5]; at Cannabinoid receptor 1 [6]) was inactive. Besides, the Stability entry (in [7]; in the data set with Plasma [8]; in the data set with Plasma [9]) was “Stable” in each case. The remaining at 1 h, 1 µM in the data set with CYP3A4 amounted to 24%.

For `CCCCCCC(C)(C)c1ccc([C@@H]2C[C@H](O)CC[C@H]2CCCO)c(O)c1` [CP-55940], the EC50 at Cannabinoid receptor 1 [2] is 0.042 µM. Moreover, the maximal effect (Emax) in data set [3] was found to be 104%.

Regarding `CCCCCCC(C)(C)c1cc(O)cc(OCCCCCCCCCCCCOC(CO)CO)c1`, the Ki is 1.04 µM at Cannabinoid receptor 1 [1] and 1.67 µM on Cannabinoid receptor 2.

Regarding `CCCCCc1cc(O)cc(OCCCCCCCCCCOC(CO)CO)c1`, the inhibition constant (Ki) at Cannabinoid receptor 1 [1] and at Cannabinoid receptor 2 was more than 10 µM in each case.

In the case of `CCCCCCc1ccc(OCCCCCCCCCCC(=O)OC(CO)CO)cc1O`, the inhibition constant Ki on Cannabinoid receptor 1 [1] is more than 10 µM; at Cannabinoid receptor 2, 7.87 µM.

For the molecule `CCCCCCc1ccc(OCCCCCCOC(CO)CO)cc1O`, the inhibition constant (Ki) at Cannabinoid receptor 1 [1] was more than 10 µM; at Cannabinoid receptor 2 it was 1.13 µM.

For `CCCCCCC(C)(C)c1cc(O)cc(OCCCCCCCCCCCC(=O)OC(CO)CO)c1`, the Ki at Cannabinoid receptor 1 [1] was found to be 2.71 µM; on Cannabinoid receptor 2, 0.8 µM.

As for `CCCCCCc1ccc(O)cc1OCCCCCCCCCCC(=O)OC(CO)CO`, the results for the Ki on Cannabinoid receptor 1 [1] and on Cannabinoid receptor 2 were 0.06 µM and 1.8 µM, respectively. Moreover, the Ratio Ki in the data set listed under Homo sapiens was determined as 32. The EC50 at Cannabinoid receptor 1 [2] was determined as 0.0784 µM. In [3], the Emax came out at 11.4%. Besides, the outcome (in data set [10]; at Cannabinoid receptor 1 [5]; at Cannabinoid receptor 1 [6]) was inactive.

For `CCCCCc1cc(O)cc(OCCCCCCCCOC(CO)CO)c1`, the Ki at Cannabinoid receptor 1 [1] amounted to 1.86 µM; on Cannabinoid receptor 2, 1.16 µM.

For the molecule `CCCCCc1cc(O)cc(OCCCCCCOC(CO)CO)c1`, the inhibitory constant (Ki) was found to be 0.43 µM on Cannabinoid receptor 1 [1] and 0.91 µM at Cannabinoid receptor 2.

Consider `CCCCCCc1ccc(OCCCCCCCCCCC(=O)OCC(O)CO)cc1O` (stereo not given), for which the Ki at Cannabinoid receptor 1 [1] is more than 10 µM; at Cannabinoid receptor 2, 10.4 µM.

`CCCCCc1cc(O)cc(OCCCCCCCCCCC(=O)OCC(O)CO)c1` (stereo not given): the inhibitory constant (Ki) was more than 10 µM on Cannabinoid receptor 1 [1] and 7.91 µM at Cannabinoid receptor 2.

For `CCCCCCc1ccc(OCCCCCCCC(=O)OC(CO)CO)cc1O`, the values for the Ki on Cannabinoid receptor 1 [1] and on Cannabinoid receptor 2 were more than 10 µM and 7.87 µM, respectively.

Turning to `CCCCCCC(C)(C)c1cc(O)cc(OCCCCCCCC(=O)OC(CO)CO)c1`, the Ki was found to be 1.12 µM on Cannabinoid receptor 1 [1] and 0.79 µM at Cannabinoid receptor 2.

Take `CCCCCc1cc(O)cc(OCCCCCCCCCCC(=O)OC(CO)CO)c1`: the inhibition constant Ki on Cannabinoid receptor 1 [1] stood at 5.6 µM; on Cannabinoid receptor 2, 0.87 µM.

Regarding `CCCCC/C=C\C/C=C\C/C=C\C/C=C\CCCCOC(CO)CO`, the inhibition constant Ki on Cannabinoid receptor 1 [1] was 0.02 µM; at Cannabinoid receptor 2 it was more than 3 µM.

In the case of `CCCCCCC(C)(C)c1cc(O)cc(OCCCCCCCCCCOC(CO)CO)c1`, the Ki was 2.94 µM on Cannabinoid receptor 1 [1] and 0.38 µM on Cannabinoid receptor 2.

With `CCCCCc1cc(O)cc(OCCCCCCCC(=O)OC(CO)CO)c1`, the Ki came to 5.6 µM at Cannabinoid receptor 1 [1] and 7.87 µM on Cannabinoid receptor 2.

`CCCCCCc1ccc(O)cc1OCCCCCCCCCCC(=O)OCC(O)CO` (stereo not given): the Ki on Cannabinoid receptor 1 [1] was more than 10 µM; at Cannabinoid receptor 2, 4.82 µM.

Regarding `CCCCCCc1ccc(O)cc1OCCCCCCCC(=O)OC(CO)CO`, the inhibition constant (Ki) was found to be 0.8 µM at Cannabinoid receptor 1 [1] and 1.8 µM at Cannabinoid receptor 2.

Take `CCCCCc1cc(O)cc(OCCCCCCCCCCCCOC(CO)CO)c1`: the inhibition constant (Ki) at Cannabinoid receptor 1 [1] is 3.78 µM; at Cannabinoid receptor 2 it was more than 10 µM.

Consider `CCCCCCC(C)(C)c1cc(O)cc(OCCCCCCCCCCC(=O)OCC(O)CO)c1` (stereo not given), for which the inhibition constant (Ki) at Cannabinoid receptor 1 [1] is more than 10 µM; at Cannabinoid receptor 2, 0.31 µM.

The molecule `CCCCCCC(C)(C)c1cc(O)cc(OCCCCCCOC(CO)CO)c1` came in with a Ki at Cannabinoid receptor 2 of 0.19 µM. That is a sub-micromolar value.

As for `CCCCCCC(C)(C)c1cc(O)cc(OCCCCCCCCOC(CO)CO)c1`, the inhibition constant (Ki) on Cannabinoid receptor 1 [1] came out at 0.27 µM; on Cannabinoid receptor 2, 0.11 µM.
